APP 5'UTR act – activates APP 5'UTR luciferase reporter; SH-SY5Y APP 5'UTR luciferase reporter, luminescence; zero percent = DMSO vehicle wells; 190,000 tested, 1% active; activation, % at 2 µM; AID 1276;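 active = activation above a set limit, based on mean plus 3 SD of controls, cut at about 140% in these data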
PPC-1+TRAIL kill – compounds killing PPC-1 cancer cells with TRAIL present (potentiator screen, no TRAIL-free arm); PPC-1 cells + TRAIL, ATPLite viability luminescence; cell killing (% activity), % at 4 µM or 5 µM; 220,000 tested, 0.41% active; AID 1443;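 active = cell killing above 50% in the first pass at 4 µM, then a duplicate retest at 5 µM averaging 50% or more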
FLuc act counter – firefly luciferase counter-screen for stimulation assays. P08659. ATPlite luciferase biochemical, luminescence, 10 min; 0 = ATP-free wells, 1 = DMSO control. activation factor at 10 µM. 200,000 tested, under 10 active;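 active = luciferase activation factor, scaled between plate controls, of at least 2 with compound at 10 µM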
Target sequence (P08659 whole entry, looked up): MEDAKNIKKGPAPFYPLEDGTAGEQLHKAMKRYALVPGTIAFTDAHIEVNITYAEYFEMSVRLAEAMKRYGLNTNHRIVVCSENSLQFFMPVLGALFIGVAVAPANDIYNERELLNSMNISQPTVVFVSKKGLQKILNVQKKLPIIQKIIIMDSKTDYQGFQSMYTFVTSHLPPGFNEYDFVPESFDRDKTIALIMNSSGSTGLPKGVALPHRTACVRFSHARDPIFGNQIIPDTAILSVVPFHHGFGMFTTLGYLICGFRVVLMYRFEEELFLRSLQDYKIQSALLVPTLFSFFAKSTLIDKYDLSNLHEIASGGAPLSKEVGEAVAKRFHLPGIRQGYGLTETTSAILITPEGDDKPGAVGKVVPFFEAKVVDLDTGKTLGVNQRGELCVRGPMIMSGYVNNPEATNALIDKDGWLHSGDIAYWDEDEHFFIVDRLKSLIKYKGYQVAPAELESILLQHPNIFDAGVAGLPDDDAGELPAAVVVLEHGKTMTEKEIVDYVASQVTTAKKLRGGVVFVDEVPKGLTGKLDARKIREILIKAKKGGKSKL
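System: cell-free luciferase reagent; medium: PBS as buffer for the ATP substrate; doses: test compounds dosed from 2 mM stocks in 100% DMSO; incubation: 10 min, room temperature; measured by: luminescence from luciferase reaction; read-out: luciferase activation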
NF-kB neuron act – raises NF-kB expression in human neuronal cells. NF-kB reporter expression; stronger effect = higher value. fold change at 12.5 µM. 190,000 tested, 1.6% active; in the data active = fold change above about 3.3
C8 TRAIL sens – sensitizes caspase-8 expressing cells to TRAIL; 360,000 tested, 1% active; inhibition (viability loss, TRAIL sensitization), % at 10 µM; NB7+C8 cells + TRAIL, ATPlite viability luminescence; AID 624354;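 active = compounds causing at least 50% loss of cell viability in the single-dose screen, relative to plate controls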
FLuc inh counter – counter-screen for luciferase assay inhibitors: firefly luciferase inhibition. inhibition, % at 10 µM. ATPLite firefly luciferase biochemical luminescence, 10 min. P08659. 200,000 tested, 1.5% active;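 active = inhibition above about 50% when tested at 10 µM, limit read from the data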
Each line names hits and unclear results; the compound was inactive in the other large screens. Shown are actives, neighbours in structure and some others; about 2.2% of the full set was active somewhere.

O=C(Nc1cc(Cl)ccc1O)C1CC(c2ccccc2Cl)=NO1 (stereo unspecified)	none (no result: APP 5'UTR act, PPC-1+TRAIL kill, FLuc act counter, NF-kB neuron act, FLuc inh counter)
COc1ccc([C@H]2C[C@H](O)[C@@H](n3cc(COC(=O)c4ccccc4)nn3)CN2CC2CCCCC2)cc1	none (no result: APP 5'UTR act, PPC-1+TRAIL kill, FLuc act counter, NF-kB neuron act, FLuc inh counter)
CCOC(=O)N1CCN(CC(=O)Nc2nc3ccccc3s2)CC1	none (no result: APP 5'UTR act, PPC-1+TRAIL kill, FLuc act counter, NF-kB neuron act, FLuc inh counter)
O=C(Nc1ccc(Cc2ccncc2)cc1)c1ccc(Cl)c([N+](=O)[O-])c1	FLuc inh counter 76
OCC1OC(n2ccc3c(NO)ncnc32)C(O)C1O (stereo unspecified)	C8 TRAIL sens 92.1 (no result: APP 5'UTR act, PPC-1+TRAIL kill, FLuc act counter, NF-kB neuron act, FLuc inh counter)
Brc1ccc2nc3c(n2c1)CCCC3	none
CC(=O)N[C@@H](Cc1c[nH]c2ccccc12)C(=O)OCc1cc(C(F)(F)F)cc(C(F)(F)F)c1	none (no result: APP 5'UTR act, PPC-1+TRAIL kill, FLuc act counter, NF-kB neuron act, FLuc inh counter)
O=C(Nc1ccc(N2CCOCC2)cc1)c1csc(COCCO)n1	C8 TRAIL sens 54.6 (no result: APP 5'UTR act, PPC-1+TRAIL kill, FLuc act counter, NF-kB neuron act, FLuc inh counter)
COc1ccc(C(=O)/C=C2\Sc3ccccc3N2C)cc1	APP 5'UTR act 195.2, NF-kB neuron act 7.29, FLuc inh counter 71.3
Cc1nc(NC(=O)c2cc3ccccc3o2)ccc1Br	none (no result: APP 5'UTR act, PPC-1+TRAIL kill, FLuc act counter, NF-kB neuron act, FLuc inh counter)
CC(=O)c1cccc(NC(=O)Nc2ccc(C(=O)N3CCCC3)cc2)c1	FLuc inh counter 61
COc1ccc(OCC(=O)Nc2cccc(OC)c2)cc1	none
Cc1[nH]n(-c2ncc(-c3ccccc3)s2)c(=O)c1C(c1ccc(Cl)cc1)C(C#N)C#N (stereo unspecified)	none (no result: APP 5'UTR act)
Cc1cccc(NC(=S)NC(=O)C(c2ccccc2)c2ccccc2)n1	none (no result: PPC-1+TRAIL kill, FLuc act counter, NF-kB neuron act, FLuc inh counter)
CCCCC1(CO)C(=O)N(c2ccccc2)N(c2ccccc2)C1=O	none (no result: APP 5'UTR act, FLuc act counter, NF-kB neuron act, FLuc inh counter)
O=C(CSc1nnc(-c2ccc(O)cc2)o1)Nc1cccc(O)c1	C8 TRAIL sens 48 (no result: APP 5'UTR act, PPC-1+TRAIL kill, FLuc act counter, NF-kB neuron act, FLuc inh counter)
O=C(Nc1nccs1)c1c(O)c2c([nH]c1=O)CCCC2	none (no result: APP 5'UTR act, FLuc act counter, NF-kB neuron act, FLuc inh counter)
O=C(Nc1ccccc1)Nc1ccc(C(=O)N2CCCC2)cc1	APP 5'UTR act 186, C8 TRAIL sens 69, FLuc inh counter 87
CCCCN(C)C(=O)c1ccc(Nc2nc(C(N)Cc3ccc(C(F)(F)F)cc3)cs2)nc1 (stereo unspecified)	C8 TRAIL sens 77 (no result: APP 5'UTR act, PPC-1+TRAIL kill, FLuc act counter, NF-kB neuron act, FLuc inh counter)
N/C(=N\OC(=O)COc1ccccc1)c1ccccn1	none
Cc1ccccc1-c1cc(-c2ccccc2O)on1	APP 5'UTR act 197.3, NF-kB neuron act 9.67
Cn1sc(NC(=O)c2ccc(Cl)cc2)nc1=O	C8 TRAIL sens 50.2, FLuc inh counter 77.8
Cc1cccc(NC(=S)NC(=O)c2oc3ccccc3c2C)n1	C8 TRAIL sens 64 (no result: APP 5'UTR act, PPC-1+TRAIL kill, FLuc act counter, NF-kB neuron act, FLuc inh counter)
O=C(CCCc1ccccc1)N=C1SC2CS(=O)(=O)CC2N1c1ccccc1F (stereo unspecified)	none (no result: APP 5'UTR act, PPC-1+TRAIL kill, FLuc act counter, NF-kB neuron act, FLuc inh counter)
CC(C)Cc1ccc(-c2cc3nc(NCCOc4ccccc4)ccn3n2)cc1	none (no result: APP 5'UTR act, PPC-1+TRAIL kill, FLuc act counter, NF-kB neuron act, FLuc inh counter)
CCOC(=O)CC(=O)CSc1ncnc2c1cnn2-c1ccccc1	NF-kB neuron act 3.79
Nc1ccc(C(=O)Nc2nc3ccccc3s2)cc1	APP 5'UTR act 160, PPC-1+TRAIL kill 59, NF-kB neuron act 3.9, C8 TRAIL sens 50, FLuc inh counter 74
COc1cc(/C=N/Nc2nc3ccccc3[nH]2)ccc1O	FLuc inh counter 54.6
CCSc1nnc(NC(=O)c2ccc3c(c2)OCO3)s1	NF-kB neuron act 3.4
O=C(Nc1ccc(N2CCOCC2)cc1)c1cnccn1	C8 TRAIL sens 78.4 (no result: APP 5'UTR act, PPC-1+TRAIL kill, FLuc act counter, NF-kB neuron act, FLuc inh counter)
Cc1cccc(NC(=S)NC(=O)c2ccc(-c3ccccc3)cc2)n1	C8 TRAIL sens 59 (no result: APP 5'UTR act, PPC-1+TRAIL kill, FLuc act counter, NF-kB neuron act, FLuc inh counter)
CCCCc1ccc(NC(=O)c2cnccn2)cc1	APP 5'UTR act 174.2, NF-kB neuron act 5.75, C8 TRAIL sens 55.1, FLuc inh counter 75.8
Cc1ccc(C)c(NS(=O)(=O)c2cc(C(=O)NCc3ccccn3)ccc2C)c1	none (no result: APP 5'UTR act, PPC-1+TRAIL kill, FLuc act counter, NF-kB neuron act, FLuc inh counter)
O=C(O)CCc1nc(-c2cccs2)no1	none
N/C(=N\N=C\c1ccc(O)c(O)c1)c1nonc1N	none (no result: APP 5'UTR act, FLuc act counter, NF-kB neuron act, FLuc inh counter)
COCCNC(=S)N/N=C(\C)c1ccccc1O	NF-kB neuron act 15
O=[N+]([O-])c1ccc(F)cc1OCc1nc(-c2cccs2)no1	APP 5'UTR act 155.8, NF-kB neuron act 6.39
COc1ccccc1C(=O)Nc1nnc(-c2ccco2)s1	APP 5'UTR act 145.0, FLuc inh counter 51.4
COc1cc(/C=N/NC(=Nc2ccc(C)cc2)c2nc3ccccc3s2)ccc1O	C8 TRAIL sens 51.9
NCCCC[C@H]1CNC(=S)N1CCc1cccc(F)c1	none
c1cncc(CN=C2Nc3ccccc3CS2)c1	none
O=C(CSc1ncn(-c2ccccc2)n1)c1cccs1	NF-kB neuron act 3.51
CCOC(=O)N1CCN(C(=O)CSCC(=O)Nc2nc(-c3ccc(OC)cc3)cs2)CC1	none
O=C(CSc1nc2[nH]c(=O)cc(O)c2s1)Nc1nncs1	none (no result: APP 5'UTR act, PPC-1+TRAIL kill, FLuc act counter, NF-kB neuron act, FLuc inh counter)

Source: PubChem BioAssay
